An excerpt weighted towards active compounds, which were near 2.6% of everything screened.
SIAE primary: human SIAE inhibitors, primary screen, biochemical, fluorescence polarization, FP-Rh probe, 1536-well HTS; Sialate O-acetylesterase (Homo sapiens), Q9HAT2; SIAE FP-Rh probe binding; inhibition, % at 9.66 µM; actives 0.69% (n = 370,000);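 active = inhibition above a cutoff: mean of compounds within the control limits plus 3 SD of those, cut at about 17% in these data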;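 note: 0% = plate median of compound wells and 100% = probe without SIAE protein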
ABHD4 inh: ABHD4 inhibitors, primary screen, biochemical, fluorescence polarization, mouse; (Lyso)-N-acylphosphatidylethanolamine lipase (Mus musculus), Q8VD66; purified mABHD4, FP-Rh probe fluorescence polarization; inhibition, % at 8.92 µM; actives 0.54% (n = 370,000);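 active = inhibition exceeding the mean over every tested compound plus 3 SD, cut at about 30% in these data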;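 note: 0% = plate median of compound wells and 100% = S159A mutant with DMSO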
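Assay system: mouse ABHD4 enzyme, wild type / Also added: fluorescent activity-based probe FP-Rh / Doses: single nominal dose of 8.92 µM, 0.89% DMSO final / Timing: 45 min compound pre-incubation plus 60 min probe step, 25 °C / Signal: FP readout, ex 525 nm / em 598 nm / Control set: S159A mutant/DMSO as 100%, compound-well median as 0%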
TCR CD3 inh: inhibitors of human TCR-CD3 interaction, primary screen, biochemical, fluorescence, TAMRA-labeled TCR probe. inhibition, % at 9.4 µM. T-cell receptor (TCR). actives 0.37% (n = 360,000); in the data active = inhibition above about 19%;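 note: recombinant mutant TCR 2C K166C tagged with TAMRA read by polarization; 0% = receptor in buffer alone and 100% = receptor with positive control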
HTRA1 inh: HTRA1 serine protease inhibitors, primary screen, biochemical, fluorescence polarization, HTS; recombinant HTRA1, FP-rhodamine activity-based probe; actives 0.5% (n = 340,000); Q92743; inhibition, % at 5.96 µM; AID 504803, 2011; in the data active = inhibition above about 36%;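 note: 0% = enzyme with DMSO and 100% = wells lacking enzyme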
Target sequence (Q92743 whole entry, looked up): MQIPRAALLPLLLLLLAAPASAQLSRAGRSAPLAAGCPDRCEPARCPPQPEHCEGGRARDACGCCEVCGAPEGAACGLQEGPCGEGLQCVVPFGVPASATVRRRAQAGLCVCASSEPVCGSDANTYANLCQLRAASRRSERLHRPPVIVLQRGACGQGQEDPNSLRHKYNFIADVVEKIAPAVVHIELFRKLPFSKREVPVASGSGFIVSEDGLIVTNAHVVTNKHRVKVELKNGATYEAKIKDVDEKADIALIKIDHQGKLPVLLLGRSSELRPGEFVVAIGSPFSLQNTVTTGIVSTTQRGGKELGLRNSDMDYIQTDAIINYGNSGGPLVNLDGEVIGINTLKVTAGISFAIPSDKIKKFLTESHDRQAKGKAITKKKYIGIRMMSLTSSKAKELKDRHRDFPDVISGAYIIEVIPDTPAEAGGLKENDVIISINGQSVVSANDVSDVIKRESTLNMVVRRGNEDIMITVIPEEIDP
PRMT1 FP inh: PRMT1 methyltransferase inhibitors, primary screen, biochemical, fluorescence polarization. inhibition, % at 2.79 µM. Protein arginine N-methyltransferase 1 (Homo sapiens), Q99873. actives 1.3% (n = 370,000). recombinant PRMT1, activity-based probe fluorescence polarization;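 active = inhibition above about 21% made by adding two undisclosed values, limit read from the data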
PRMT1 inh conf: PRMT1 methyltransferase inhibitors, confirmation, biochemical, fluorescence polarization, triplicate. shares compounds with PRMT1 FP inh. recombinant His-PRMT1, activity-based probe fluorescence polarization. inhibition, % at 2.79 µM. actives 42% (n = 3,300);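 active = mean inhibition across replicates above the hit cutoff derived for the earlier primary screen, cut at about 22% in these data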
An asterisk follows results filed as active; . = not tested or not shown.

SMILES	SIAE primary	ABHD4 inh	TCR CD3 inh	HTRA1 inh	PRMT1 FP inh	PRMT1 inh conf
Oc1ccc(/C=N/n2cc(-c3ccccc3)[nH]c2=S)cc1	-5	-8	1	-1	44*	24*
COc1ccc(OC)c(C2C3CN(C(C)C)CC=C3C(C#N)=C(N)C2(C#N)C#N)c1 (stereo not given)	-4	8	4	-7	16	.
O=C1CC(Sc2ccc(Cl)cc2)C(=O)N1c1ccc2c(c1)OCCO2 (stereo not given)	-53	-4	-1	-9	55*	45*
O=C(OCCN1C(=O)c2cccc3c(N4CCOCC4)ccc(c23)C1=O)c1ccc(Cl)cc1	9	2	8	0	29*	1
CC(=O)OCC1=C(C(=O)O)N2C(=O)[C@@H](NC(=O)Cc3ccccc3)[C@H]2SC1	-4	4	5	6	27*	11
COC(=O)[C@]1(CNC(=O)C(F)(F)F)CC(=O)N(C)[C@@H]1c1ccccc1	5	-2	.	.	2	.
CCc1ccccc1NC(=O)CNC(=O)c1cc(C2CC2)nc2c1cnn2C(C)C	0	-3	-8	-5	2	.
O=C(CNC(=O)c1cccs1)OCC(=O)c1ccc([N+](=O)[O-])cc1	-2	5	-4	5	60*	51*
CCNc1nc(NCC)n2c(SCC(=O)Nc3ccccc3F)nnc2n1	-6	4	-3	3	27*	19
COc1ccc2c(c1)CC/C(=C\c1ccc(C)o1)C2=O	2	15	-4	-7	39*	-6
C=CCn1c(SCC(=O)Nc2ccc(Br)cc2)nc(O)c(CC)c1=O	-2	-9	-4	1	53*	16
Cc1ccc(Cn2c(SCCN3CCCCC3)nc3c2c(=O)[nH]c(=O)n3C)cc1	3	0	-2	-6	33*	46*
CN=c1scc(C)n1/N=C/c1cc(Br)c(O)c(OC)c1	7	14	5	5	1	.
O=C(NCc1ccccc1Cl)C1CCC(CNS(=O)(=O)c2cccc3cccnc23)CC1 (stereo not given)	-1	5	.	.	17	.
O=C(CSc1ccc(-c2ccco2)nn1)NCc1ccc(F)cc1	2	-14	6	3	9	.
c1ccc(-c2csc(NNC3=NCCCCC3)n2)cc1	5	19	0	-5	67*	17
c1ccc(Sc2ccncc2)cc1	-6	0	3	2	-3	.
Cc1ccc(CNC(=O)c2ccc(NC(=O)CCS(=O)(=O)c3cccs3)cc2)cc1	0	1	3	-15	35*	2
Cc1oc(=O)c(NC(=O)c2ccc(Cl)cc2)cc1C(=O)c1ccccc1	5	-6	2	-19	42*	21
C[C@H]1CCCN1c1ccc2c(c1)OCCCN(C1CC1)S2(=O)=O	1	4	.	.	-6	.
CCN1CCc2c(sc(NC(=O)Nc3ccc(Cl)c(Cl)c3)c2C(N)=O)C1	31*	7	6	28	45*	5
CC/C(=N\Nc1ccc([N+](=O)[O-])cc1[N+](=O)[O-])c1ccc(O)cc1	1	19	1	19	-2	.
CC(C)c1ccc(OC[C@@H](O)CN2CCC(C(O)(c3ccccc3)c3ccccc3)CC2)cc1	3	10	.	.	-3	.
Cc1[nH]c(=S)c(C#N)c2c1CCCC2	6	0	1	-9	40*	19
CC[n+]1c(/C=C2/C=C(C)CC(C)(C)C2)sc2ccc(OC)cc21	-6	-3	0	8	36*	1
SMILES	SIAE primary	ABHD4 inh	TCR CD3 inh	HTRA1 inh	PRMT1 FP inh	PRMT1 inh conf
COC(=O)C1=C(C)N(C)C(=NCc2cccc(C(F)(F)F)c2)NC1c1ccc(F)cc1 (stereo not given)	-1	7	0	.	-2	.
CCCc1cc(CN2CCOCC2)c(O)c(CN2CCOCC2)c1O	1	16	-2	7	64*	64*
O=C(CN1C(=O)CC(c2ccco2)Sc2ccccc21)Nc1ccccc1F (stereo not given)	7	3	-3	-10	58*	19
CCOC(=O)C1CCCN(C2CC(=O)N(c3ccc(NC(C)=O)cc3)C2=O)C1 (stereo not given)	-6	-9	-7	3	37*	1
O=C1N/C(=N/NC(=O)c2cccc3ccccc23)S/C1=C\c1ccccc1OCc1ccccc1	2	5	-4	8	-1	.
Clc1ccc(CSc2nnc(-c3cccs3)o2)cc1Cl	0	2	.	.	-1	.
CN[C@H]1C[C@H]2c3[nH]c4cccc(-c5cccc(F)c5)c4c3CCN2C(=O)[C@H]1[C@H](C)O	5	5	.	.	2	.
C=CCNc1cccc2c1S(=O)(=O)N[C@@H](C)CO2	-2	1	-5	.	1	.
CCC(C(=O)NC1C(=O)N2C(C(=O)O)=C(CSc3nnc(C)s3)CSC12)c1ccccc1 (stereo not given)	2	7	11	4	28*	17
COc1cccc(NC(=O)CCC(=O)Nc2cccc(OC)c2)c1	-6	-2	2	3	-1	.
CS(=O)(=O)Cc1ccc(C(=O)NNC(=O)c2cc(-c3ccccc3)n[nH]2)cc1	0	-1	-2	-2	-2	.
O=C(NC1=C(Nc2ccc(Cl)cc2)C(=O)c2ccccc2C1=O)c1ccccc1	-11	16	-6	19	0	.
COc1ccc(N2C(=O)CC(NCCNc3ccc([N+](=O)[O-])cn3)C2=O)cc1 (stereo not given)	0	3	2	2	36*	8
Cc1ccc(C(=O)CSc2ccccn2)cc1	6	-6	4	-1	61*	40*
Cc1ccc(CN(C)C(=O)c2ccccc2Oc2ccccc2)o1	1	5	4	-10	34*	14
O=c1c2ccccc2nc(N2CCN(c3ccccc3)CC2)n1Cc1ccccc1	2	-9	8	-12	74*	3
O=C(NCc1ccccc1)Nc1ccccc1C(=O)N1CCCC1	-6	-2	.	.	1	.
COC(=O)[C@]12C[C@H](CC(=O)NCCC(C)C)C(=O)N(Cc3ccccc3)C1=C[C@H](C(C)(C)C)O[C@@H]2C	-4	0	3	.	-3	.
C#CCn1c(=NC(=O)c2ccc(S(=O)(=O)N3CCc4ccccc4C3)cc2)sc2cc(S(N)(=O)=O)ccc21	.	.	.	-30	.	.
CCOC(=O)CN1C(=O)S/C(=C\c2ccc3c(c2)OCO3)C1=O	1	3	1	-4	-1	.

Screening results deposited in PubChem BioAssay by The Scripps Research Institute Molecular Screening Center.
